This series in a line: Toxicity liver stage against HepG2, at 10uM. The class given is cell-based. Details: test concentration 10 uM, cell line HepG2-A16-CD81EGFP. To be noted: human, HepG2-A16-CD81EGFP cells; read-out: INHIBITION
The method, boiled down: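 Uninfected HepG2-A16-CD81EGFP cells, 3 × 10^3 per well, 1536-well, plated on prespotted compound at 10 μM final, parasite-free screening media added to match infected plates; puromycin 10 μM positive, DMSO 0.5% negative; run in parallel with 48 h PbLuc assay at 37 °C, 5% CO2; viability by CellTiter-Glo luminescence, normalized to controls.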

With `Cc1ncc(S(C)(=O)=O)c(N2CCCCCC2)n1`, the cytotoxicity at 10 µM is -0.972%.

For `CCc1nc(CN2CCCN(Cc3noc(C4CC4)n3)CC2)cs1`, the cytotoxicity at 10 µM is -7.35%.

With `O=c1cccnn1CC1CN(c2ncc(F)cn2)Cc2nccn2C1` (centres undefined), the cytotoxicity at 10 µM is 4.65%.

For `N#CCCN(Cc1ccco1)C(=O)CCCc1ccccc1`, the cytotoxicity at 10 µM worked out at 73.1%.

With `COc1ccnc(NC(=O)CSCc2cccnc2)c1`, the cytotoxicity at 10 µM is -47.2%.

Turning to `CN(C)c1nccc(C2CCCN(C(=O)CO)C2)n1` (centres undefined), the cytotoxicity at 10 µM was -29.1%.

With `Cc1ccc(C(=O)N2C[C@@H]3CN(S(C)(=O)=O)CCO[C@@H]3C2)s1`, the cytotoxicity at 10 µM is -4.75%.

`CCCn1cc(NC(=O)c2cccnc2O)ccc1=O`: the cytotoxicity at 10 µM was -13.1%.

For the compound `Cc1nc(C(C)C)ncc1C(=O)N1CCc2c(nc(N(C)C)[nH]c2=O)C1`, the cytotoxicity at 10 µM was found to be 14.3%.

Regarding `CCCc1nc(C(=O)N2CCN(C(=O)c3ccc(OC)cc3)CC2)cs1`, the cytotoxicity at 10 µM was -3.07%.

As to `NC(=O)N1CCCC(C(=O)NCCOc2ccc(F)cc2F)C1` (centres undefined), the cytotoxicity at 10 µM was 3.26%.

For `COc1ccc(-n2cc3[nH][nH]c(=O)n3c2=O)cc1`, the cytotoxicity at 10 µM was 10.3%.

In the case of `Cc1nc(CN2CCC(N(C)Cc3nnc(C4CC4)n3C)C2)oc1C` (centres undefined), the cytotoxicity at 10 µM is -16.1%.

As for `Cc1cc(CC(=O)NC2CCCN(c3ccccc3F)C2=O)n[nH]1` (centres undefined), the cytotoxicity at 10 µM is 1.46%.

Take `O=C(COc1ccccc1F)NCC(O)(c1ccccc1)C1CC1` (centres undefined): the cytotoxicity at 10 µM is -3.68%.

`COc1ccnc(NC(=O)c2cscn2)c1`: the cytotoxicity at 10 µM came to 9.72%.

As for `CCOc1ccc(C(=O)Nc2c(C)nc3ccccn3c2=O)cc1`, the cytotoxicity at 10 µM is 11.9%.

For the compound `Cn1cnnc1SCc1cc2c(cc1Br)OCO2`, the cytotoxicity at 10 µM is 6.44%.

On to `Cn1nc(CNC(=O)C2COc3ccccc3O2)cc1C1CC1` (centres undefined), for which the cytotoxicity at 10 µM was determined as 7.52%.

As for `c1cncc(-c2ccc3c(c2)C2(CCNCC2)CC3)c1`, the cytotoxicity at 10 µM was 4.59%.

For `CCN(CC)CCN1CCO[C@H]2[C@@H](OCc3ccncc3)CC[C@@H]21`, the cytotoxicity at 10 µM is -4.65%.

Turning to `Oc1ccc2oc3c(c2c1CN1CCOCC1)CCCC3`, the cytotoxicity at 10 µM is -0.499%.

Consider `Cc1occc1C(=O)N1CCC2(CCCN(CC3CCC3)C2=O)C1` (centres undefined), for which the cytotoxicity at 10 µM is -5.47%.

As for `Cc1noc(C)c1CCC(=O)NC(C)c1nnc2n1CCC2` (centres undefined), the cytotoxicity at 10 µM was -3.39%.

For `CCc1c(O)nc(SCC(=O)Nc2ccccc2)n(C(C)CC)c1=O` (centres undefined), the cytotoxicity at 10 µM worked out at 0.585%.

For the compound `O=C(C1CCOCC1)N1CCCC1c1cncc(CN2CCCC2)n1` (centres undefined), the cytotoxicity at 10 µM was -0.802%.

As for `CC1(C)CNC(=O)c2nc(CCN3CCCCC3CO)[nH]c2C1` (centres undefined), the cytotoxicity at 10 µM is -3.24%.

As for `Cc1nc(CN2CCCC2c2nc(C(C)C)no2)cs1` (centres undefined), the cytotoxicity at 10 µM is -9.7%.

In the case of `COCc1nc(C(=O)N2CCCC(n3nc(C)cc3C)C2)cs1` (centres undefined), the cytotoxicity at 10 µM is -8.57%.

As to `O=C(CN1CCS(=O)(=O)CC1)NC1CCCOc2ccccc21` (centres undefined), the cytotoxicity at 10 µM stood at 4.81%.

As to `COc1ccc(S(=O)(=O)NC(=O)c2cscn2)cc1C`, the cytotoxicity at 10 µM was 6.84%.

On to `CC(C)CCN1CCN(C(=O)c2cnccn2)CC1`, for which the cytotoxicity at 10 µM was found to be 0.365%.

Take `CN1CCCC(CCC(=O)N2CCc3c(nc(CC4CC4)[nH]c3=O)C2)C1` (centres undefined): the cytotoxicity at 10 µM was -8.61%.

Regarding `COc1ccc(OCCN(C)CCCn2cnc3c(N)ncnc32)cc1`, the cytotoxicity at 10 µM stood at 1.12%.

`OCCC1CN(C2CCC2)CCN1C1CCCC1` (centres undefined): the cytotoxicity at 10 µM is -18.5%.

As for `COCC(=O)N1CCN(Cc2cc(F)cc(Br)c2)CC1`, the cytotoxicity at 10 µM was 15.8%.

For the compound `Cc1nccn1-c1cc(CNC(=O)C(C)(C)C)ccn1`, the cytotoxicity at 10 µM was -11.9%.

As for `O=S(=O)(CCc1ccccc1Cl)CC(O)CO` (centres undefined), the cytotoxicity at 10 µM was 10.7%.

For `CCOc1cccc(COC(=O)c2cc(C)on2)n1`, the cytotoxicity at 10 µM was -5.08%.

As for `CN(C)c1ccc(CC(=O)N2CCOCC(O)C2)cc1` (centres undefined), the cytotoxicity at 10 µM stood at 13.3%.

With `CC(C)CN(CC(F)(F)F)S(=O)(=O)c1cc(C(N)=O)n(C)c1`, the cytotoxicity at 10 µM was -3.22%.

As for `COC(=O)c1cccn1C1CCN(C(=O)c2cc(F)ccc2C)CC1`, the cytotoxicity at 10 µM was -2.13%.

As to `CC(=O)N1N=C(COc2ccc3c(c2)OCO3)OC1c1ccc(C)cc1` (centres undefined), the cytotoxicity at 10 µM was 1.22%.

Regarding `CN(C)S(=O)(=O)N1CCC(Cn2cccn2)CC1`, the cytotoxicity at 10 µM is -10.9%.

Consider `CCc1ccc(C(=O)NCc2ccnc(N3CCN(C)CC3)c2)o1`, for which the cytotoxicity at 10 µM was -9.07%.

For `Cc1ncncc1-c1ccnc(N(C)C)n1`, the cytotoxicity at 10 µM was -8.3%.

For `CC(=O)N1CCC(Cc2cnc(-c3c(C)nn(C)c3C)cn2)C1` (centres undefined), the cytotoxicity at 10 µM is -7.31%.

Consider `CC(C)c1cccc(CSc2nnc(CN3CCCC3=O)o2)n1`, for which the cytotoxicity at 10 µM came out at 3.59%.

On to `CC1CCN(S(=O)(=O)NCCCn2cncn2)CC1`, for which the cytotoxicity at 10 µM was -4.91%.

In the case of `c1ccc2c(Cc3nnc([C@H]4CCN(C5CCOCC5)C4)o3)c[nH]c2c1`, the cytotoxicity at 10 µM worked out at 2.9%.

In the case of `CCN1CCN(C(=O)c2nc(C)n(-c3ccccc3Cl)n2)CC1`, the cytotoxicity at 10 µM was -2.87%.

Turning to `Cc1ccc(NC2CCN(C(=O)c3cccnc3O)CC2)nn1`, the cytotoxicity at 10 µM is -27.6%.

As for `COCCN1C[C@@H]2CN(c3ncccn3)C[C@@H]2C1=O`, the cytotoxicity at 10 µM was -11.9%.

On to `Cc1csc(CNC(=O)N(C)Cc2nnc3n2CCC3)n1`, for which the cytotoxicity at 10 µM was -4.75%.

In the case of `Cc1nc(C)n(CC2CCCN2c2ncnc3sccc23)n1` (centres undefined), the cytotoxicity at 10 µM was -1.09%.

Consider `O=c1n(CC2CC2)nc(C2CCNCC2)n1Cc1ccccc1`, for which the cytotoxicity at 10 µM was -4.8%.

In the case of `Cc1ncsc1CN(C)Cc1cc2c(cc1OC(F)F)OCO2`, the cytotoxicity at 10 µM is 6.22%.

As to `O=C(CN1CCN(C(=O)c2cccc(-c3ccoc3)c2)CC1)C1CC1`, the cytotoxicity at 10 µM is 0.504%.

In the case of `CCC(=O)Nc1nnc(CCOc2cccc(OC)c2)s1`, the cytotoxicity at 10 µM came out at 5.73%.

With `O=C(C1CCCC1)N1CCOC(c2nc(-c3ncccn3)no2)C1` (centres undefined), the cytotoxicity at 10 µM is -2.3%.

With `Cn1nc(C(C)(C)C)cc1NC(=O)Cn1ccnc1`, the cytotoxicity at 10 µM was determined as 1.5%.

As for `Cc1ccc(N2CCc3ncnc(C)c3CC2)nn1`, the cytotoxicity at 10 µM was -93.6%.

For the compound `COCCc1noc(CN2CCC3(CCCO3)CCC2=O)n1` (centres undefined), the cytotoxicity at 10 µM came out at 5.35%.

As to `COCCNc1c(C#N)c2c(c3nncn13)CN(C)CC2`, the cytotoxicity at 10 µM was found to be 6.83%.

`Cc1ccc2c(c1)CCC21CCN(CCO)CC1`: the cytotoxicity at 10 µM was -0.675%.

As to `Cc1cnc(-c2nc(NC3CCCC3)ncc2-c2onc(C)c2C)cn1`, the cytotoxicity at 10 µM was -32.5%.

For the compound `CC(C)C(=O)N1CCCC2(CC(C(=O)NCc3cccnc3)=NO2)C1` (centres undefined), the cytotoxicity at 10 µM is -2.77%.

As to `COc1cccc(-n2cc(CN(C)Cc3ccnc(C(C)C)n3)cn2)c1`, the cytotoxicity at 10 µM was -1.29%.

Take `CN(C)c1ccc(-c2cc(C(=O)O)cc(S(=O)(=O)NC3CC3)c2)cc1`: the cytotoxicity at 10 µM amounted to 16.5%.

Consider `COCCn1ccnc1C1CCN(C(=O)CSc2nnc(C)s2)CC1`, for which the cytotoxicity at 10 µM turned out to be 5.4%.

As to `CCS(=O)(=O)Nc1ccc2oc(C)c(C(C)=O)c2c1`, the cytotoxicity at 10 µM amounted to 7.13%.

For the compound `Cc1nc(C)n(C2CCCN(C(=O)c3csc(CC(C)C)n3)C2)n1` (centres undefined), the cytotoxicity at 10 µM was -17.3%.

In the case of `CN(C)Cc1cn(-c2ccccc2C(=O)NCCC2CCCN2C)cn1` (centres undefined), the cytotoxicity at 10 µM is 4.08%.

As for `Cn1c2ncccc2c(=O)n1CC(=O)NCCc1c(F)cccc1F`, the cytotoxicity at 10 µM was -5.33%.

For the compound `COC(=O)CNC(=O)c1cc(-c2ccccc2)nc2ncnn12`, the cytotoxicity at 10 µM is -5.07%.

On to `Cc1nc(-c2noc3ccc(C(=O)NCCN4CCOCC4)cc23)cs1`, for which the cytotoxicity at 10 µM came to 4.19%.

As to `CN1CCN2C(=O)N(C3CCCCC3)C[C@H]2C1`, the cytotoxicity at 10 µM was -3.1%.

In the case of `N#Cc1cccnc1NCCNC(=O)NCCSC(F)(F)F`, the cytotoxicity at 10 µM amounted to 1.2%.

For the compound `CCC(C)(C)c1cc(-c2c(C)nn(CCO)c2C)c(C#N)c(N)n1`, the cytotoxicity at 10 µM turned out to be 3.31%.

As for `CCCc1nnc(C(=O)N(C)Cc2ccc(OC)cc2)o1`, the cytotoxicity at 10 µM worked out at 2.64%.

`CC(O)(CNc1ccc(Cl)c(C#N)n1)c1ccsc1` (centres undefined): the cytotoxicity at 10 µM came out at 3.39%.

Consider `CS(=O)(=O)NCCCNCc1cc(F)ccc1Br`, for which the cytotoxicity at 10 µM was determined as 15.7%.

On to `O=C(C1CC1)N1CCCC1C1CCN(Cc2ccccc2)CC1` (centres undefined), for which the cytotoxicity at 10 µM was -9.37%.

As to `COCC1CN(Cc2ccc(C)o2)Cc2ncn(CC3CC3)c21` (centres undefined), the cytotoxicity at 10 µM is -11%.

Consider `O=C(Cc1ccc2c(c1)CCC2)N1CCN(c2cnccn2)CC1`, for which the cytotoxicity at 10 µM is -2.18%.

As for `C[C@@H]1CN(C(=O)C2(Cn3cccn3)CC2)C[C@@]1(O)C1CCC1`, the cytotoxicity at 10 µM was determined as 1.56%.

On to `CC(C)NC(=O)c1ccc(NC(=O)NC(C)c2ccccn2)cc1` (centres undefined), for which the cytotoxicity at 10 µM came to 9.44%.

With `CNC(=O)CC1CC2(CCNCC2)c2cc(F)ccc21` (centres undefined), the cytotoxicity at 10 µM is -107%.

On to `COc1cc(C2(C(=O)NC3CCC4(CC3)OCCO4)CC2)ccc1C`, for which the cytotoxicity at 10 µM was -13.2%.

Regarding `O=C1OCCN1CCSc1nnnn1C1CCOCC1`, the cytotoxicity at 10 µM is -48.4%.

With `CC1CCc2nc(NC(=O)CN(C)C(=O)c3ccco3)sc2C1` (centres undefined), the cytotoxicity at 10 µM was -11.4%.

As for `CC(O)(CN1CCC(O)CC1)c1cccc(C(F)(F)F)c1` (centres undefined), the cytotoxicity at 10 µM was -0.0552%.

Turning to `N#Cc1cccc(C(=O)N2C[C@H](CO)C[C@H](CN3CCCC3)C2)c1`, the cytotoxicity at 10 µM was -1.04%.

Take `C[C@@H]1CN(c2nc3c(cc2C(N)=O)CCC3)CC[C@@]1(O)C1CCC1`: the cytotoxicity at 10 µM is 0.186%.

Take `Cc1cccc(N2CCN(C(=O)NC(C)c3nncn3C)CC2)c1C` (centres undefined): the cytotoxicity at 10 µM is -4.41%.

Regarding `O=C(c1ccc2c(c1)OCO2)N1CCCC(n2cccn2)C1` (centres undefined), the cytotoxicity at 10 µM is -8.4%.

In the case of `CC(C)C(=O)Nc1ncn(Cc2cccc(Br)c2)n1`, the cytotoxicity at 10 µM was -9.95%.

Turning to `CN1CCN2C[C@@H](CO)[C@H](c3ccccc3)[C@H]2C1`, the cytotoxicity at 10 µM was 8.78%.

Turning to `Cc1cc2nc(-c3cn(C4CCNCC4)nn3)[nH]c2cc1C`, the cytotoxicity at 10 µM was -8.1%.
